# Experimental data: ChEMBL document CHEMBL1129059, “Antitumor properties of some 2-[(dimethylamino)methyl]phenylgold(III) complexes” (J Med Chem, 1996)
# Key:
# Format in all cases: functional, organism-based
# [1] = test system: Mus musculus; test: Compound was evaluated for antitumor activity (RTV) in HT1376 carcinoma Xenograft, at a dosage 12.5 mg/kg on day 7; set-up: dose 12.5 mg/kg
# Summary of the method: (§1)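 HT1376 tumor fragments implanted subcutaneously in nude mice flanks; mice with established palpable tumors randomized into groups of 6 (controls 10). Compounds given intraperitoneally as suspensions in 0.5% carboxymethylcellulose in 0.9% saline, on days 0, 7, 14 and 21. Tumor dimensions on days 0, 7, 14, 21, 28. RTV = 100(mean tumor volume at assessment)/(mean start volume).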
# [2] = test system: Mus musculus; test: Compound was evaluated for antitumor activity (T/C) in HT1376 carcinoma Xenograft, at a dosage 12.5 mg/kg on day 28; set-up: dose 12.5 mg/kg
# Summary of the method: (§2)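 Subcutaneous HT1376 xenografts in nude mice, 6 per treated group and 10 controls. Intraperitoneal dosing as suspensions in 0.5% carboxymethylcellulose/0.9% saline on days 0, 7, 14, 21; tumors measured weekly to day 28. T/C = RTV of treated group / RTV of untreated control group; significance by t-test at the 5% level.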
# [3] = test system: Mus musculus; test: Compound was evaluated for antitumor activity (RTV) in HT1376 carcinoma Xenograft, at a dosage 12.5 mg/kg on day 28; set-up: dose 12.5 mg/kg; summary of the method: as §1
# [4] = test system: Mus musculus; test: Compound was evaluated for antitumor activity (T/C) in HT1376 carcinoma Xenograft, at a dosage 25 mg/kg on day 21; set-up: dose 25 mg/kg; summary of the method: as §2
# [5] = test system: Mus musculus; test: Compound was evaluated for antitumor activity (T/C) in PNX/109/TC carcinoma Xenograft, at a dosage 5 mg/kg on day 14; set-up: dose 5 mg/kg
# Summary of the method: (§3)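 PNX/109/TC (CH1) ovarian tumor fragments implanted subcutaneously in the flanks of nude mice. Once tumors were palpable, mice were randomized into 6 per treated group and 10 controls. Dosing was ip in arachis oil on days 0, 7, 14 and 21, at the MTD and two 2-fold dilutions, with tumor dimensions taken on days 0, 7, 14, 21 and 28. T/C is treated RTV over control RTV, with RTV relative to start volume.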
# [6] = test system: Mus musculus; test: Compound was evaluated for antitumor activity (RTV) in HT1376 carcinoma Xenograft, at a dosage 12.5 mg/kg on day 14; set-up: dose 12.5 mg/kg; summary of the method: as §1
# [7] = test system: Mus musculus; test: Compound was evaluated for antitumor activity (RTV) in HT1376 carcinoma Xenograft, at a dosage 6.25 mg/kg on day 14; set-up: dose 6.25 mg/kg; summary of the method: as §1
# [8] = test system: Mus musculus; test: Compound was evaluated for antitumor activity (RTV) in PNX/109/TC carcinoma Xenograft, at a dosage 10 mg/kg on day 28; set-up: dose 10 mg/kg
# Summary of the method: (§4)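 PXN/109/TC (CH1) ovarian tumor fragments implanted subcutaneously in nude mice flanks; established palpable tumors, groups of 6 (controls 10). Dosed intraperitoneally as suspension in arachis oil on days 0, 7, 14, 21. Tumors measured days 0, 7, 14, 21, 28. RTV = 100(mean tumor volume at assessment)/(mean start volume).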
# [9] = test system: Mus musculus; test: Compound was evaluated for antitumor activity (T/C) in PNX/109/TC carcinoma Xenograft, at a dosage 20 mg/kg on day 21; set-up: dose 20 mg/kg; summary of the method: as §3
# [10] = test system: Mus musculus; test: Compound was evaluated for antitumor activity (RTV) in PNX/109/TC carcinoma Xenograft, at a dosage 20 mg/kg on day 14; set-up: dose 20 mg/kg; summary of the method: as §4
# [11] = test system: Mus musculus; test: Compound was evaluated for antitumor activity (RTV) in PNX/109/TC carcinoma Xenograft, at a dosage 20 mg/kg on day 21; set-up: dose 20 mg/kg; summary of the method: as §4
# [12] = test system: Mus musculus; test: Compound was evaluated for antitumor activity (T/C) in HT1376 carcinoma Xenograft, at a dosage 25 mg/kg on day 28; set-up: dose 25 mg/kg
# Summary of the method: (§5)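 Nude mice carrying subcutaneous flank HT1376 fragments; treatment began once tumors were established and palpable, randomized into groups of 6 treated and 10 control mice. Dosing was ip as a suspension in 0.5% carboxymethylcellulose in 0.9% saline on days 0, 7, 14 and 21, at the MTD and two 2-fold dilutions. Tumors were measured on days 0-28. RTV = 100(mean volume at assessment)/(mean start volume); T/C = treated RTV/control RTV.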
# [13] = test system: Mus musculus; test: Compound was evaluated for antitumor activity (T/C) in HT1376 carcinoma Xenograft, at a dosage 6.25 mg/kg on day 7; set-up: dose 6.25 mg/kg; summary of the method: as §5
# [14] = test system: Mus musculus; test: Compound was evaluated for antitumor activity (T/C) in PNX/109/TC carcinoma Xenograft, at a dosage 10 mg/kg on day 21; set-up: dose 10 mg/kg; summary of the method: as §3
# [15] = test system: Mus musculus; test: Compound was evaluated for antitumor activity (RTV) in HT1376 carcinoma Xenograft, at a dosage 25 mg/kg on day 28; set-up: dose 25 mg/kg; summary of the method: as §1
# [16] = test system: Mus musculus; test: Compound was evaluated for antitumor activity (T/C) in HT1376 carcinoma Xenograft, at a dosage 25 mg/kg on day 14; set-up: dose 25 mg/kg; summary of the method: as §2
# [17] = test system: Mus musculus; test: Compound was evaluated for antitumor activity (T/C) in PNX/109/TC carcinoma Xenograft, at a dosage 10 mg/kg on day 28; set-up: dose 10 mg/kg; summary of the method: as §3
# [18] = test system: Mus musculus; test: Compound was evaluated for antitumor activity (RTV) in PNX/109/TC carcinoma Xenograft, at a dosage 5 mg/kg on day 21; set-up: dose 5 mg/kg; summary of the method: as §4
# [19] = test system: Mus musculus; test: Compound was evaluated for antitumor activity (T/C) in PNX/109/TC carcinoma Xenograft, at a dosage 10 mg/kg on day 14; set-up: dose 10 mg/kg; summary of the method: as §3
# [20] = test system: Mus musculus; test: Compound was evaluated for antitumor activity (T/C) in HT1376 carcinoma Xenograft, at a dosage 6.25 mg/kg on day 21; set-up: dose 6.25 mg/kg; summary of the method: as §5
# [21] = test system: Mus musculus; test: Compound was evaluated for antitumor activity (T/C) in PNX/109/TC carcinoma Xenograft, at a dosage 10 mg/kg on day 7; set-up: dose 10 mg/kg; summary of the method: as §3
# [22] = test system: Mus musculus; test: Compound was evaluated for antitumor activity (T/C) in HT1376 carcinoma Xenograft, at a dosage 6.25 mg/kg on day 14; set-up: dose 6.25 mg/kg; summary of the method: as §5
# [23] = test system: Mus musculus; test: Compound was evaluated for antitumor activity (RTV) in HT1376 carcinoma Xenograft, at a dosage 12.5 mg/kg on day 21; set-up: dose 12.5 mg/kg; summary of the method: as §1
# [24] = test system: Mus musculus; test: Compound was evaluated for antitumor activity (RTV) in PNX/109/TC carcinoma Xenograft, at a dosage 20 mg/kg on day 28; set-up: dose 20 mg/kg; summary of the method: as §4
# [25] = test system: Mus musculus; test: Compound was evaluated for antitumor activity (RTV) in PNX/109/TC carcinoma Xenograft, at a dosage 10 mg/kg on day 7; set-up: dose 10 mg/kg; summary of the method: as §4
# [26] = test system: Mus musculus; test: Compound was evaluated for antitumor activity (RTV) in HT1376 carcinoma Xenograft, at a dosage 25 mg/kg on day 21; set-up: dose 25 mg/kg; summary of the method: as §1
# [27] = test system: Mus musculus; test: Compound was evaluated for antitumor activity (T/C) in HT1376 carcinoma Xenograft, at a dosage 25 mg/kg on day 7; set-up: dose 25 mg/kg; summary of the method: as §5
# [28] = test system: Mus musculus; test: Compound was evaluated for antitumor activity (RTV) in HT1376 carcinoma Xenograft, at a dosage 6.25 mg/kg on day 28; set-up: dose 6.25 mg/kg; summary of the method: as §1
# [29] = test system: Mus musculus; test: Compound was evaluated for antitumor activity (T/C) in PNX/109/TC carcinoma Xenograft, at a dosage 5 mg/kg on day 28; set-up: dose 5 mg/kg; summary of the method: as §3
# [30] = test system: Mus musculus; test: Compound was evaluated for antitumor activity (RTV) in PNX/109/TC carcinoma Xenograft, at a dosage 10 mg/kg on day 21; set-up: dose 10 mg/kg; summary of the method: as §4
# [31] = test system: Mus musculus; test: Compound was evaluated for antitumor activity (RTV) in PNX/109/TC carcinoma Xenograft, at a dosage 10 mg/kg on day 14; set-up: dose 10 mg/kg; summary of the method: as §4
# [32] = test system: Mus musculus; test: Compound was evaluated for antitumor activity (RTV) in HT1376 carcinoma Xenograft, at a dosage 6.25 mg/kg on day 7.; set-up: dose 6.25 mg/kg; summary of the method: as §1
# [33] = test system: Mus musculus; test: Compound was evaluated for antitumor activity (RTV) in HT1376 carcinoma Xenograft, at a dosage 6.25 mg/kg on day 21; set-up: dose 6.25 mg/kg; summary of the method: as §1
substance,measurement,setting,value
"Acetato[2-(dimethylamino)methyl]phenyl-C,N]gold-(III)",RTV,[1],212
same,T/C,[2],0.75
same,RTV,[3],1080
same,T/C,[4],0.76
same,T/C,[5],0.8
same,RTV,[6],498
same,RTV,[7],724
same,RTV,[8],833
same,T/C,[9],0.51
same,RTV,[10],200
same,RTV,[11],258
same,T/C,[12],0.6
same,T/C,[13],1.37
same,T/C,[14],1.03
same,RTV,[15],870
same,T/C,[16],0.9
same,T/C,[17],1.34
same,RTV,[18],423
same,T/C,[19],0.9
same,T/C,[20],1.07
same,T/C,[21],0.76
same,T/C,[22],1.43
same,RTV,[23],682
same,RTV,[24],481
same,RTV,[25],173
same,RTV,[26],671
same,T/C,[27],0.93
same,RTV,[28],1670
same,T/C,[29],1.08
same,RTV,[30],515
same,RTV,[31],316
same,RTV,[32],379
same,RTV,[33],953
